ChEMBL document CHEMBL3352666, “Human Toll-like receptor 8-selective agonistic activities in 1-alkyl-1H-benzimidazol-2-amines” (J Med Chem, 2014)
Calls of active or inactive are those of the source.

Columns and labels:
Format in all cases: cell-based
[1] = target: T1, Toll-like receptor 7 (Homo sapiens) (UniProt Q9NYK1); test: Agonist activity at human TLR7 stably expressed in HEK293 cells co-expressing secreted alkaline phosphatase assessed as NF-kappaB induction by liquid handler-assisted reporter gene assay
T1 sequence (whole entry): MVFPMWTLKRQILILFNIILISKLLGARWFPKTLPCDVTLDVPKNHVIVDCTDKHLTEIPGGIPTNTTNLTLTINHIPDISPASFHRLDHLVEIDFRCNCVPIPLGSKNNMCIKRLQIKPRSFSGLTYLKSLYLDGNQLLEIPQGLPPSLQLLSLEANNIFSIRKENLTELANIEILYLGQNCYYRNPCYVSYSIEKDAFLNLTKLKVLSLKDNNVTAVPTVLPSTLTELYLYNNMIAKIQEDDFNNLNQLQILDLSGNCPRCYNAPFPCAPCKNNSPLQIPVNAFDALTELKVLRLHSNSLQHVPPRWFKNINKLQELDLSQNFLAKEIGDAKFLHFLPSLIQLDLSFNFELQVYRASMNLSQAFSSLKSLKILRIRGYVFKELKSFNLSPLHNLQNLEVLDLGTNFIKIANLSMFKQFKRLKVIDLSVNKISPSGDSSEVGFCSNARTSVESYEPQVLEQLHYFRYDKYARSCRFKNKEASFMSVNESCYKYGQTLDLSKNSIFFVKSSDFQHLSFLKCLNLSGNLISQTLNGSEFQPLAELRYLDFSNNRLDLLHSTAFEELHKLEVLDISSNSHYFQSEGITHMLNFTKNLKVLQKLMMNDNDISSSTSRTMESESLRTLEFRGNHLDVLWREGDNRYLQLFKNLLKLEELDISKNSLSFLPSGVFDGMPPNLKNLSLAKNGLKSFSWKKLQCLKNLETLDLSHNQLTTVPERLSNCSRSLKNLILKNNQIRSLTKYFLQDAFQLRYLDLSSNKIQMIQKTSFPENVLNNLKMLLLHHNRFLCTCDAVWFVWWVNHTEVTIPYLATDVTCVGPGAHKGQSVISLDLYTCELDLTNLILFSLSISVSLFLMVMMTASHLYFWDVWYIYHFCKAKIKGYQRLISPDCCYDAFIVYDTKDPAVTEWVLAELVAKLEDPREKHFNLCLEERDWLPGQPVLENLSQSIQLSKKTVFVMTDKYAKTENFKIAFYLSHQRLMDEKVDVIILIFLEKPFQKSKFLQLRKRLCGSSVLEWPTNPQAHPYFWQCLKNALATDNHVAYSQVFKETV
Method in brief: (§1)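 HEK293 reporter cells stably co-transfected with the respective human TLR or NOD receptor plus NF-κB/AP-1-driven secreted alkaline phosphatase, kept in selection medium. About 10^5 cells/ml were incubated with graded concentrations of test compound in 384-well format. Supernatant sAP was read colorimetrically at 620 nm with an alkaline phosphatase-specific chromogen in detection medium.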

[2] = target: Toll-like receptor 4 (Homo sapiens) (UniProt O00206); test: Agonist activity at human TLR4 stably expressed in HEK293 cells co-expressing secreted alkaline phosphatase assessed as NF-kappaB induction by liquid handler-assisted reporter gene assay; method in brief: as §1
[3] = target: Toll-like receptor 2 (Homo sapiens) (UniProt O60603); test: Agonist activity at human TLR2 stably expressed in HEK293 cells co-expressing secreted alkaline phosphatase assessed as NF-kappaB induction by liquid handler-assisted reporter gene assay; method in brief: as §1
[4] = target: Nucleotide-binding oligomerization domain-containing protein 2 (Homo sapiens, UniProt Q9HC29); test: Agonist activity at human NOD2 stably expressed in HEK293 cells co-expressing secreted alkaline phosphatase assessed as NF-kappaB induction by liquid handler-assisted reporter gene assay; method in brief: as §1
[5] = target: T2, Toll-like receptor 9 (Homo sapiens) (UniProt Q9NR96); test: Agonist activity at human TLR9 stably expressed in HEK293 cells co-expressing secreted alkaline phosphatase assessed as NF-kappaB induction by liquid handler-assisted reporter gene assay; method in brief: as §1
T2 sequence (whole entry): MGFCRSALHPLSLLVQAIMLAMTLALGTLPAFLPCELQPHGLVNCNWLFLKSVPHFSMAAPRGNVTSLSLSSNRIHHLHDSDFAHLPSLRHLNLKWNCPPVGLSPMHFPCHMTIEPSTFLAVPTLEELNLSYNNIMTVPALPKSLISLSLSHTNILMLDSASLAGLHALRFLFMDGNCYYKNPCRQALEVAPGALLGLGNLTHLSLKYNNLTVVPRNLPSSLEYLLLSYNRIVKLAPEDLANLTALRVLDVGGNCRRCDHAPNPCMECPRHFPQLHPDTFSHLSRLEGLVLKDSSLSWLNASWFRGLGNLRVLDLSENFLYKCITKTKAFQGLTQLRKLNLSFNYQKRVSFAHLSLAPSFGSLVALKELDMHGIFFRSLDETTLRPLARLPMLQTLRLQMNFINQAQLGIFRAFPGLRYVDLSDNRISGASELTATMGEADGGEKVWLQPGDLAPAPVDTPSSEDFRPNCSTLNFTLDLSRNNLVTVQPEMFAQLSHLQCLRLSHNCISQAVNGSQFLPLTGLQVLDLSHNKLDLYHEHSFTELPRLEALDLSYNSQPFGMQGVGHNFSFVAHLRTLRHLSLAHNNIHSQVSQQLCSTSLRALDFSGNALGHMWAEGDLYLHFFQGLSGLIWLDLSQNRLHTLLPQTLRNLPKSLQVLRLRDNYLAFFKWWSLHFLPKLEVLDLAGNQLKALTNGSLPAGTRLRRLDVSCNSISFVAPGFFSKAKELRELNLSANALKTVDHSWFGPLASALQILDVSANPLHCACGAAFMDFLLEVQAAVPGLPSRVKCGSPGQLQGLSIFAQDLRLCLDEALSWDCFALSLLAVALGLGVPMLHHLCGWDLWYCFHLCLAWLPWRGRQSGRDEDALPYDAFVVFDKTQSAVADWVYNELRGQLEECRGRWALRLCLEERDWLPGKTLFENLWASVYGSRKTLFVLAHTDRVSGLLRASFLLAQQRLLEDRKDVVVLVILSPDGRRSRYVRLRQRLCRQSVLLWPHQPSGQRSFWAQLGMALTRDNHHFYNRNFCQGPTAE

[6] = target: Toll-like receptor 5 (Homo sapiens) (UniProt O60602); test: Agonist activity at human TLR5 stably expressed in HEK293 cells co-expressing secreted alkaline phosphatase assessed as NF-kappaB induction by liquid handler-assisted reporter gene assay; method in brief: as §1

Measured: Activity

Toll-like receptor 4 (Homo sapiens), sequence (O00206 whole entry): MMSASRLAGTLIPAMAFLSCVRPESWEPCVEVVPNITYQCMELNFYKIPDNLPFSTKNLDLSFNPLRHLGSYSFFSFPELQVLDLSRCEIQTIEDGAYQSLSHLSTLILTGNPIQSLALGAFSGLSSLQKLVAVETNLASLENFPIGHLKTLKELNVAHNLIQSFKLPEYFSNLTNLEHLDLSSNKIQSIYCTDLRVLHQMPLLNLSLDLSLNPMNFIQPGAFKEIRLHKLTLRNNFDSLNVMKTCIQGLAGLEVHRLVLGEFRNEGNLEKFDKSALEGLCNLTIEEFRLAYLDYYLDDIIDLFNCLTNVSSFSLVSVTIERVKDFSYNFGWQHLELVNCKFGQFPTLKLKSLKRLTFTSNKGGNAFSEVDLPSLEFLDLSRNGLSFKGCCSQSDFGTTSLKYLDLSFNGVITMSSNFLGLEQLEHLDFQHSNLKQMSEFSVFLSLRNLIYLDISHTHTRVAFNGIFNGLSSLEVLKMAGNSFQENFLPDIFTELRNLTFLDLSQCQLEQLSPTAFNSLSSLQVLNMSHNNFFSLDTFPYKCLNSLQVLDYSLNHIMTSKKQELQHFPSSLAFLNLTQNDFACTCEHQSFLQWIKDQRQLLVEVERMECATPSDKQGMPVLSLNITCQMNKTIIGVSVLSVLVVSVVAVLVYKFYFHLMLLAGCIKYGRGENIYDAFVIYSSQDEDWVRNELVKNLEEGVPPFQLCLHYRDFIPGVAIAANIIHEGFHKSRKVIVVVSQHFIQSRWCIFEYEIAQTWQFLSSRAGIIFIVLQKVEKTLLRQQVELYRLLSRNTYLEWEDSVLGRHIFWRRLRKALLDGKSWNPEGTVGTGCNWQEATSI
Toll-like receptor 2 (Homo sapiens), sequence (O60603 whole entry, the tested form may be a part): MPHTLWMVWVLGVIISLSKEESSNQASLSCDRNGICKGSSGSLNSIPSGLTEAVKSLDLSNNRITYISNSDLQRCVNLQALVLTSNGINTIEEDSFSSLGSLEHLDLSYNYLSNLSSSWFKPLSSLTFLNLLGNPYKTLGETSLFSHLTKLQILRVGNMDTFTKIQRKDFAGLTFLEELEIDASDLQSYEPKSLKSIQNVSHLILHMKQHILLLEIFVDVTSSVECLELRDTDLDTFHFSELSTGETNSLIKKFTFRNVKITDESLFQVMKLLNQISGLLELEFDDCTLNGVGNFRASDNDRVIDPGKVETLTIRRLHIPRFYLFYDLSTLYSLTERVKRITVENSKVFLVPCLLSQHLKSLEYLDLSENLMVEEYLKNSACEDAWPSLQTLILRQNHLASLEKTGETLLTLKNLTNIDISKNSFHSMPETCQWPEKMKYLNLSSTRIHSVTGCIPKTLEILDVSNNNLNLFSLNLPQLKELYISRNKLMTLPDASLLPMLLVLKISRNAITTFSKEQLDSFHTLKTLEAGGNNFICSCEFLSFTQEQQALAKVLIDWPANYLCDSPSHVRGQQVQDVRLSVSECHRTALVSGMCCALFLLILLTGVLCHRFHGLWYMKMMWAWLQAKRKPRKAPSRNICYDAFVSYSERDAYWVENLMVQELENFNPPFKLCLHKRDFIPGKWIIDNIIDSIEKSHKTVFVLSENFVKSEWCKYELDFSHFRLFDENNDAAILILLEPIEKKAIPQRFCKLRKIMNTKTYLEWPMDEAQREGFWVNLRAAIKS
Toll-like receptor 5 (Homo sapiens), sequence (O60602 whole entry): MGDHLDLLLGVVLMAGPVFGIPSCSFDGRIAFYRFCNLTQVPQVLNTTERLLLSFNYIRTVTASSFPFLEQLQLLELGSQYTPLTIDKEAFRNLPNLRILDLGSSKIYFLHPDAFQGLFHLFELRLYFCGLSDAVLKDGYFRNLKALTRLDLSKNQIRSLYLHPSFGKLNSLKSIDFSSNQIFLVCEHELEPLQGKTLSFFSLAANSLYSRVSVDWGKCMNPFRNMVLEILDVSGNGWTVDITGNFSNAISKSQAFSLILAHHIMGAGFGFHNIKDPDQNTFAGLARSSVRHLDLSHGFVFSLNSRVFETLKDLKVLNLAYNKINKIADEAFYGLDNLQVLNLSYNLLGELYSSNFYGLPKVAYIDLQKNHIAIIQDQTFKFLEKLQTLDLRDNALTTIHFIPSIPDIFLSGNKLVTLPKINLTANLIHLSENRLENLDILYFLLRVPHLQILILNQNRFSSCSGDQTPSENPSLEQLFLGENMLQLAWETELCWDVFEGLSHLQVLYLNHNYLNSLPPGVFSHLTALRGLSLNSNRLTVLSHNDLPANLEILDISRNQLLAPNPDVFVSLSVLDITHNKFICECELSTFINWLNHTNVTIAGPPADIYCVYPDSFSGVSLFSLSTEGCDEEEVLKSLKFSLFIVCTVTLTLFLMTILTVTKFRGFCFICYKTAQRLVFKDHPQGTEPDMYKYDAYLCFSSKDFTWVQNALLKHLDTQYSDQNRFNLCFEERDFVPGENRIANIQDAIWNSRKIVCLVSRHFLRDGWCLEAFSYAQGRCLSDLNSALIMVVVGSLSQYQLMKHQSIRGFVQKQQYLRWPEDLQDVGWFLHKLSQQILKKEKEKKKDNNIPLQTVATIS
Nucleotide-binding oligomerization domain-containing protein 2, sequence (Q9HC29 whole entry, the tested form may be a part): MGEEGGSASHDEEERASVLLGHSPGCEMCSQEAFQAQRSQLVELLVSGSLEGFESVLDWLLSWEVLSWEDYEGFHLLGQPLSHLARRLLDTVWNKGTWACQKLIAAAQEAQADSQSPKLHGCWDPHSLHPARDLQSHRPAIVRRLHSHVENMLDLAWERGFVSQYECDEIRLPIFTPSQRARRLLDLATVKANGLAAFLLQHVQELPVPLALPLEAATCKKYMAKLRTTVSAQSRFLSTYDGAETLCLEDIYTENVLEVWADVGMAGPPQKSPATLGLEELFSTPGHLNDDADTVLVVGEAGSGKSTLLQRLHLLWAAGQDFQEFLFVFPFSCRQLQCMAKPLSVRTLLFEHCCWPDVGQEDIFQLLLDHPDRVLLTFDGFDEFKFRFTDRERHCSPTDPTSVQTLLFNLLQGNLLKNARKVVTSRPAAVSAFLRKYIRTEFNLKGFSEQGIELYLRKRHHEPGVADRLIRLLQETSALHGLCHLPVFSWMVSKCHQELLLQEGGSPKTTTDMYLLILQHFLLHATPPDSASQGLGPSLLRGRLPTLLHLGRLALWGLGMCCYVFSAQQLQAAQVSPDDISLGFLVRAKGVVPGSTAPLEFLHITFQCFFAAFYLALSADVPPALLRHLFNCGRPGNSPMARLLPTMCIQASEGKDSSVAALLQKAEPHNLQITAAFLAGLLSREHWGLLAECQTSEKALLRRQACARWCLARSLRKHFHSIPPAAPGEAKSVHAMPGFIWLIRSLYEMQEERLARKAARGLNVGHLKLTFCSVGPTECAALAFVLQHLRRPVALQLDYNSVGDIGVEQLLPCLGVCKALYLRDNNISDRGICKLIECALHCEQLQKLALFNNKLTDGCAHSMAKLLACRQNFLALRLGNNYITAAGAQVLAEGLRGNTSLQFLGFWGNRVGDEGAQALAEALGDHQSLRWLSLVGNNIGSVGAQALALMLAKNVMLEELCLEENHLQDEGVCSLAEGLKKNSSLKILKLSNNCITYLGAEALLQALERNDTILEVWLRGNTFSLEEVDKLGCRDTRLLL

CCCCCn1c(N)nc2c(-c3ccccc3)cccc21
inactive: [1] | [2] | [3] | [4] | [5] | [6]

CCCCCn1c(N)nc2ccncc21
inactive: [1] | [2] | [3] | [4] | [5] | [6]
